High-throughput results from PubChem BioAssay.
LMPTP block: LMPTP phosphatase inhibitors, primary screen, biochemical, fluorescence intensity, uHTS. Low molecular weight phosphotyrosine protein phosphatase (Homo sapiens), P24666. recombinant LMPTP-A, OMFP fluorogenic substrate. inhibition, % at 20 µM. hit rate 0.22% among 360,000. AID 651560, 2012;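 active means compounds that cut the enzyme signal by at least half of the control window in the single-dose screen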;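 further: plate controls were DMSO wells with enzyme plus substrate for no effect and substrate without enzyme for full effect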
Target sequence (P24666 whole entry, looked up): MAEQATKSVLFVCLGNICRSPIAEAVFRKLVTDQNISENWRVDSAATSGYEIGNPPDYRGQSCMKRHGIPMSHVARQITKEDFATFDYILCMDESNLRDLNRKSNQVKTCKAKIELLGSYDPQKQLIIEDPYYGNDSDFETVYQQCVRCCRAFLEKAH
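Assay system: LMPTP-A phosphatase enzyme | Input: 0.625 nM enzyme | Also added: Fluorogenic phosphatase substrate OMFP at 400 µM final | Compound dosing: One test concentration per compound, 20 µM, with 3% DMSO overall | Schedule: 50 min enzyme reaction at room temperature, protected from light | Signal: Fluorescence intensity | Benchmarks: no-enzyme and uninhibited controls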
PP5 primary: PP5 phosphatase inhibitors, primary screen, biochemical, fluorescence; purified PP5c, OMFP substrate fluorescence; inhibition, % at 6.7 µM; hit rate 0.18% among 320,000; AID 1987, 2009;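 active means inhibition above the campaign's mean inhibition across all tested compounds plus 3 SD, cut at about 9.5% in these data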;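 further: 0% = DMSO only and 100% = 100 µM cantharidin control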
STEP inh: STEP phosphatase inhibitors, primary screen, biochemical, fluorescence intensity, uHTS; Tyrosine-protein phosphatase non-receptor type 5 (Homo sapiens), P54829; recombinant STEP, OMFP fluorogenic substrate; inhibition, % at 20 µM; hit rate 0.25% among 360,000; AID 588621, 2011;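 active means inhibition at 20 µM, scaled per plate between control wells, above about 37%, limit read from the data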;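 further: 0% = DMSO with enzyme and substrate and 100% = substrate only without enzyme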
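Also added – OMFP at 25 µM · Test system – STEP tyrosine phosphatase · Technique – FITC-channel fluorescence of OMFP product · Schedule – 20 min at room temperature, dark · Evaluation – control-normalized % inhibition with plate pattern correction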
Scp1 inh: Scp-1 phosphatase inhibitors, primary screen, biochemical, colorimetric, uHTS; hit rate 0.88% among 340,000; Recombinant Scp1, phosphopeptide, malachite green phosphate absorbance; Carboxy-terminal domain RNA polymerase II polypeptide A small phosphatase 1 (Homo …; inhibition, % at 20 µM;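 active means inhibition above about 50% at 20 µM, limit read from the data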;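 further: plate controls were DMSO wells with enzyme for no effect and wells lacking enzyme for full effect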
Target sequence (Q9GZU7 76-261 limits assumed): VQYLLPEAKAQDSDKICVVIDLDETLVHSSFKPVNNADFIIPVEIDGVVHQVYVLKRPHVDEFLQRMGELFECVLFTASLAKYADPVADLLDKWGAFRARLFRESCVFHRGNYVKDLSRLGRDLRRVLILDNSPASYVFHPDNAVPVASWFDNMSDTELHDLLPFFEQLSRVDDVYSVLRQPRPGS
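Test system: SCP-1 phosphatase catalytic domain, residues 76-261; measured by: colorimetric phosphate reagent with accelerator and stabiliser, absorbance at 630 nm; timing: enzyme reaction 45 min at room temperature, colour 5 min, stabilisation 30 min; also added: Phosphorylated 17-residue peptide substrate; compound dosing: one concentration, 20 µM, with 1.0% DMSO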
PP1 counter: PP1-alpha phosphatase inhibitors, primary screen, counter-screen for PP5 inhibitor project, biochemical, fluorescence, OMFP substrate, single point. Serine/threonine-protein phosphatase PP1-alpha catalytic subunit (Homo sapiens), P62136. purified PP1alpha. inhibition, % at 6.7 µM. hit rate 0.9% among 320,000. AID 2235, 2010;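 active means inhibition above the mean inhibition of all tested compounds plus 3 SD, computed separately for each screening campaign, cut at about 15% in these data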
Target sequence (P62136 whole entry, looked up): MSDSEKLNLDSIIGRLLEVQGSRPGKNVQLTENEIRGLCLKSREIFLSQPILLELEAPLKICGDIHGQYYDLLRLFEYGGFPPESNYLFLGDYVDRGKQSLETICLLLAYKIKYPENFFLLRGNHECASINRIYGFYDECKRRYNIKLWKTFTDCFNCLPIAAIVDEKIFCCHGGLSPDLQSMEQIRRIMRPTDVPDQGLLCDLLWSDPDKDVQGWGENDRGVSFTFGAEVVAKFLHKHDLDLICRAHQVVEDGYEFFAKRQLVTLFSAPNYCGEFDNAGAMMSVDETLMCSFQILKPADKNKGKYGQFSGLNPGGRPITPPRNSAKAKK
Starred values were filed as active, the others as inactive; · = not tested or not shown. A selection: hits, their analogues and other compounds. The true share with any hit is near 1.9%.

SMILES | LMPTP block | PP5 primary | STEP inh | Scp1 inh | PP1 counter
Sc1nnc(-c2ccc(Cl)cc2)n1Cc1ccccc1 | 4.4 | 1.5 | 0.4 | 0.4 | 15.3*
Clc1ccc(N=c2ssnc2Cl)nc1 | 78.7* | 2.0 | 31.3 | -10.5 | -2.0
CC(=O)Nc1ccc(/C=N/NC(=O)c2cc(-c3ccco3)nc3ccccc23)cc1 | -0.1 | -0.7 | 0.9 | -0.7 | -2.2
CCn1cc(C(=O)O)c(=O)c2cnc(N3CCN(C(=S)NC(=O)c4ccccc4)CC3)nc21 | 55.6* | -4.5 | 1.6 | -7.9 | 4.5
CCN(C(=O)c1cc2c(=O)n3ccccc3nc2n1C)C1CCCCC1 | -1.0 | -1.5 | -0.2 | 9.9 | -6.0
CCCC(=O)N1CCC1(C)C(=O)NS(=O)(=O)c1ccc(C(C)(C)C)cc1 (stereo not drawn) | -0.5 | · | -0.3 | · | ·
CCOc1cccc(C(=O)N2CCCCC2c2cccnc2)c1 (stereo not drawn) | -2.1 | 1.2 | -0.9 | -2.9 | 16.0*
Cc1cccc(NC(=O)CSc2nnc(-c3ccco3)c(-c3ccco3)n2)c1 | 11.2 | · | 2.8 | 39.1 | ·
CCOc1ccc(/C(O)=C2/C(=O)C(=O)N(CC3CCCO3)C2c2ccco2)cc1 (stereo not drawn) | -1.4 | 1.5 | 5.3 | -0.2 | -0.9
CCC(C)n1nccc1NC(=O)C(C)Cl (stereo not drawn) | -1.1 | 0.9 | 3.6 | -8.0 | -4.1
Nc1nonc1-n1nnc(C(=O)N/N=C/c2cc(Cl)ccc2O)c1CN1CCCCCC1 | 0.0 | 1.9 | 0.5 | · | 16.3*
COc1ccc(OC)c(C2C(C(=O)c3cc4ccccc4o3)=C(O)C(=O)N2c2cc(C)on2)c1 (stereo not drawn) | 7.4 | 1.9 | 0.4 | -14.6 | 20.6*
O=C(Nc1cc(-c2ccccc2)[nH]n1)c1ccc(Cl)cc1 | 1.2 | 1.2 | -2.4 | -10.9 | 17.4*
COc1cc(-c2nc3cnccn3c2NC(C)(C)CC(C)(C)C)ccc1O | -0.2 | 1.4 | 0.7 | -1.2 | 6.4
O=C(O)c1ccc(N2CCOCC2)c(N2C(=O)C3C4C=CC(C4)C3C2=O)c1 (stereo not drawn) | 0.4 | 1.8 | 0.6 | -5.3 | -3.5
O=C1CCCC(O)=C1N=Nc1ccc(C(=O)O)cc1 | 5.8 | -2.3 | 11.9 | 75.7* | 1.6
O=C(N/N=C/c1ccccc1O)c1ccc2c(c1)OCO2 | -2.0 | 2.1 | 1.7 | -15.2 | 3.1
CCN(CC)S(=O)(=O)c1ccc(C)c(NC(=O)CN2CCN(Cc3ccccc3)CC2)c1 | -3.0 | 1.3 | 2.5 | -12.6 | -1.5
CCN(CC)c1ccc(-c2nn3c(-c4ccccc4OC)nnc3s2)cc1 | 5.9 | 8.1 | -1.2 | -14.3 | 15.8*
Cc1ccc(-c2n[nH]c(=O)c3ccccc23)cc1S(=O)(=O)N(C)CCO | -3.4 | 1.2 | -2.1 | -7.0 | 0.5
Nc1ccc2nc(CCCCCCc3nc4ccc(N)cc4[nH]3)[nH]c2c1 | 68.5* | -1.8 | 2.9 | 14.4 | -2.3
O=C(O)CCN1C(=O)/C(=C\c2ccc(-c3nc4ccccc4s3)o2)SC1=S | 41.4 | 1.6 | 79.0* | 63.0* | -3.0
O=C(NCc1ccco1)c1sc(=S)n2c1[nH]c(=O)c1ccccc12 | 1.0 | -1.8 | 19.1 | 46.8 | 0.1
O=C(O)CN1C(=O)C2C3CC(C2C1=O)C1C(c2ccc(F)cc2)c2sc(=O)[nH]c2SC31 (stereo not drawn) | -1.1 | 1.0 | -1.6 | -2.7 | -3.3
CCOC(=O)c1c(C)oc2ccc(O)c(CN(C)C)c12 | -2.5 | -0.8 | -0.6 | -7.5 | -5.0
SMILES | LMPTP block | PP5 primary | STEP inh | Scp1 inh | PP1 counter
CC(Cc1c[nH]c2ccccc12)C(=O)O (stereo not drawn) | -0.3 | 2.7 | 5.3 | 66.3* | -2.2
Cc1ccc(C2=NN=C(NC(=O)CSc3nnc4c5ccccc5n(C)c4n3)SC2)cc1 | 1.1 | 1.2 | 4.2 | 3.3 | 21.8*
CC(Nc1nc(-c2ccccc2F)nc2ccccc12)c1ccccc1 (stereo not drawn) | 73.6* | 3.8 | -0.5 | 1.4 | 2.7
N#C/C(=C\c1ccc(OCc2ccccc2)cc1)C(=O)Nc1ccc(C(=O)O)cc1 | · | 1.4 | · | 85.5* | 1.1
CCN(CC)c1nc2ccccc2nc1C(C#N)C(=O)NCCc1ccccc1 (stereo not drawn) | 1.3 | -1.7 | 0.3 | -1.8 | 2.0
C#CCOCCOCCOCCNc1nc(N2CCOCC2)nc(N2CCN(C(=O)[C@H](Cc3cc4ccccc4[nH]3)n3cc([C@@H](N)Cc4ccc(O)cc4)nn3)CC2)n1 | -1.2 | -0.2 | -2.5 | -0.3 | -2.2
CCCCc1nc(Cl)c(CO)n1Cc1ccc(-c2ccccc2-c2nn[nH]n2)cc1 | -0.5 | -0.8 | 0.4 | -6.3 | 2.2
COc1ccc(N=C2S/C(=C\c3ccc(OCC(=O)O)cc3)C(=O)N2CCc2c[nH]c3ccccc23)cc1 | 40.4 | · | 96.4* | 20.9 | ·
CCCOc1ccc(OCCSc2ncccn2)cc1 | 1.3 | 2.0 | -0.3 | -10.3 | 16.4*
O=c1c2ccccc2nc(N/N=C/c2c(O)ccc3ccccc23)n1O | 0.0 | 3.6 | 0.4 | -3.4 | 17.5*
CCCCNc1c(-c2ccc(-c3ccc(C(C)=O)cc3)c(OC)c2)nc2cnccn12 | 5.8 | 5.5 | 0.0 | 7.5 | 16.8*
CCOC(=O)c1cccc(NC(=S)N2CCN(c3ncc4c(=O)c(C(=O)O)cn(CC)c4n3)CC2)c1 | 69.9* | 0.5 | 6.5 | -7.2 | 1.2
COC(=O)C1=C(C)N(Cc2ccccc2)C(=NCCc2cccnc2)N[C@H]1c1ccc(Br)cc1 | 2.9 | · | -0.9 | 57.1* | ·
C/C(=N/NC(=O)c1ccc(Br)o1)c1cccs1 | -0.8 | · | -0.5 | -5.0 | ·
CC1(c2ccccc2Cl)NC(=O)N(CC(=O)Nc2ccccc2OC(F)F)C1=O (stereo not drawn) | -0.1 | 1.8 | 0.3 | -4.7 | -1.1
COc1ccc(N2CCN(S(=O)(=O)c3c(C)[nH]c(C)c3C(=O)N3CCCC3)CC2)cc1 | -1.9 | 0.0 | -1.5 | -1.7 | 0.1
N/C(=N\OC(=O)c1ccc(=O)n(Cc2ccccc2)c1)c1ccccn1 | -1.0 | -0.8 | -4.1 | -10.7 | -0.4
CCN(CC)C(=O)CC(c1cc(OC)c(OC)c(OC)c1)c1c(OC)cc(OC)c2ccc(=O)oc12 (stereo not drawn) | -1.6 | 3.2 | 1.0 | 6.0 | 5.2
Cc1cc(C)cc(-n2c3nc4ccccc4nc3c3c(=O)n(Cc4ccco4)cnc32)c1 | 56.3* | 0.7 | 2.0 | 4.6 | 20.2*
O=C(NCCC1CCCCN1S(=O)(=O)c1ccc(F)cc1)C(=O)NCc1ccncc1 (stereo not drawn) | -0.6 | 0.0 | 1.4 | -2.3 | -8.8
O=C(O)c1cc(O)c2c(c1)[C@H]([C@H]1c3cc(C(=O)O)cc(O)c3C(=O)c3c(O[C@@H]4O[C@H](CO)[C@@H](O)[C@H](O)[C@H]4O)cccc31)c1cccc(OC3O[C@H](CO)[C@@H](O)[C@H](O)[C@H]3O)c1C2=O (stereo partly drawn) | 94.1* | 9.1 | 98.5* | 92.4* | 86.3*
O=[N+]([O-])c1c(Nc2ccc(O)cc2)cc(Cl)c2nonc12 | 0.4 | 0.1 | 48.6* | -12.5 | 4.2
O=C(O)c1cc(N2N=C(C(F)(F)F)/C(=C/C=C/c3ccco3)C2=O)ccc1Cl | 77.6* | · | 93.5* | 68.8* | ·
